ChEMBL document CHEMBL4152329, “Benzofuran hydrazones as potential scaffold in the development of multifunctional drugs: Synthesis and evaluation of antioxidant, photoprotective and antiproliferative activity” (Eur J Med Chem, 2018)

Key:
[1] = Antioxidant activity assessed as DPPH free radical scavenging activity by measuring trolox equivalent by spectrophotometric analysis; assay type: functional
Procedure, shortened: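 Diluted compound solution (0.750 mL) added to 1.5 mL methanolic DPPH. Absorbance decrease read at 517 nm. Blank was DPPH plus methanol. Inhibition % = [(AB−As)/AB]×100. Trolox calibration curve used as standard.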

[2] = Antioxidant activity assessed as ferric ion reducing activity by measuring trolox equivalents after 10 mins by FRAP assay; assay type: functional
Procedure, shortened: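 Reagent made fresh: 0.1 M acetate buffer pH 3.6, 10 mM TPTZ in 40 mM HCl and 20 mM FeCl3 at 10:1:1 (v/v/v). Diluted sample (0.1 mL) added to 1.9 mL reagent; solvent used for blank. Absorbance at 593 nm after 10 min, increase taken over blank. Expressed as Trolox activity from calibration curve.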

[3] = Antioxidant activity assessed as AAPH-induced radical scavenging activity by measuring trolox equivalents for oxygen radical absorbance capacity measured at 5 mins intervals up to 30 mins by ORAC-FL assay; assay type: functional
Procedure, shortened: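 Fluorescein (85 nM) as target, AAPH as peroxyl radical generator, 0.2 mL final volume. Compounds dissolved in methanol and diluted in phosphate buffer pH 7.4. Fluorescence read at ex 485/em 538 nm, 37 °C, every 5 min up to 30 min after AAPH. Value from difference in areas under fluorescein decay curves, blank vs sample. Trolox calibration 40–240 µM; µmol TE per gram compound.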

[4] = Antiproliferative activity against human Colo38 cells after 7 days by Coulter counter method; assay type: functional, cell-based; conditions: 168 h
Procedure, shortened: (§1)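 RPMI 1640 with 10% FBS, penicillin, streptomycin and 2 mM glutamine, pH 7.2, 37 °C, 5% CO2. Stocks 20 mM in MeOH/DMSO 10%, diluted in MeOH, added at serial dilutions. Cells suspended in physiological solution and counted by Coulter counter. IC50 = 50% growth inhibition while untreated cells in log phase. Untreated cells as negative control on every plate.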

[5] = system: K562; experiment: Antiproliferative activity against human K562 cells after 7 days by Coulter counter method; assay type: functional, cell-based; conditions: K562, 168 h; procedure, shortened: as §1
[6] = UV filtering activity of the compound assessed as maximum absorption wavelength; assay type: functional
Procedure, shortened: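 UV absorption spectrum recorded in methanol at 0.000034 (± 0.0000033) M; wavelength of maximum absorption taken, together with molar extinction coefficient.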

[7] = UV filtering activity of the compound assessed as wavelength at which the integral of the spectral absorbance curve reaches 90% of area under the curve from 290 to 400 nm; assay type: functional
Procedure, shortened: (§2)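 Spectra recorded on methanolic solutions at 0.000034 (± 0.0000033) M. Absorbance converted to transmittance by A(λ) = −Log[T(λ)], and SPF, UVA/UVB ratio, UVAPF and critical wavelength derived from the transmittance spectrum. Method adapted from the official in vitro SPF method; UVAPF per ISO-24443. PBSA served as reference.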

[8] = UV filtering activity of the compound assessed as solar protection factor relative to control; assay type: functional; procedure, shortened: as §2
[9] = UV filtering activity of the compound assessed as UVA/UVB ratio; assay type: functional; procedure, shortened: as §2
[10] = UV filtering activity of the compound assessed as UVA protection factor value relative to control; assay type: functional; procedure, shortened: as §2
[11] = system: K562; experiment: Induction of erythroid differentiation on human K562 cells after 5 days by benzidine staining-based assay; assay type: functional
Procedure, shortened: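 K562 cells treated in culture, then scored for erythroid differentiation by benzidine staining with 0.2% benzidine in 5 M glacial acetic acid and 10% H2O2. Assayed after 5, 6 and 7 days of treatment; value given as percentage of differentiated cells.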

| SMILES | Activity [1] | Activity [2] | Activity [3] | IC50 [4] | IC50 [5] | Activity [6] | Activity [7] | SPF [8] | Ratio [9] | UVAPF [10] | Activity [11] |
| --- | --- | --- | --- | --- | --- | --- | --- | --- | --- | --- | --- |
| O=C(N/N=C/c1ccc(O)cc1)c1cc2ccccc2o1 | 45.8 µmolequiv/g | 2290 µmolequiv/g | 26100 µmolequiv/g | 39.4 µM | 79.9 µM | 328 nm | 322 nm | 3.4 | 0.29 | 1.03 | – |
| CCN(CC)c1ccc(/C=N/NC(=O)c2cc3ccccc3o2)c(O)c1 | 1010 µmolequiv/g | 4150 µmolequiv/g | 22100 µmolequiv/g | 0.44 µM | 0.52 µM | 381 nm | 387 nm | 2.59 | 1.29 | 3.6 | – |
| O=C(N/N=C/c1cc(O)ccc1O)c1cc2ccccc2o1 | 6200 µmolequiv/g | 6970 µmolequiv/g | 19000 µmolequiv/g | 6.26 µM | 36.8 µM | 306 nm | 366 nm | 2.18 | 1.33 | 2.38 | – |
| COc1cc(/C=N/NC(=O)c2cc3ccccc3o2)ccc1O | 101 µmolequiv/g | 3100 µmolequiv/g | 10900 µmolequiv/g | 49 µM | 5.6 µM | 334 nm | 371 nm | 3.36 | 2.33 | 5.57 | 5% |
| O=S(=O)(O)c1ccc2[nH]c(-c3ccccc3)nc2c1 | – | – | – | – | – | 302 nm | 394 nm | 1.68 | 1.27 | 5.1 | – |
| O=C(N/N=C/c1cccc(O)c1)c1cc2ccccc2o1 | 76.7 µmolequiv/g | 1670 µmolequiv/g | 6790 µmolequiv/g | 6.2 µM | 52.4 µM | 314 nm | 353 nm | 7.58 | 0.85 | 2.45 | – |
| O=C(N/N=C/c1ccc(O)cc1O)c1cc2ccccc2o1 | 149 µmolequiv/g | 1210 µmolequiv/g | 9380 µmolequiv/g | 0.57 µM | 4.3 µM | 343 nm | 342 nm | 10.2 | 0.26 | 1.5 | 5% |
| O=C(N/N=C/c1c(O)ccc2ccccc12)c1cc2ccccc2o1 | 132 µmolequiv/g | 132 µmolequiv/g | – | 3.01 µM | 4.5 µM | 329 nm | 359 nm | 8.82 | 0.39 | 2.85 | – |
| O=C(N/N=C/c1cc(Cl)ccc1O)c1cc2ccccc2o1 | Below limit of detection | 46.3 µmolequiv/g | – | 2.02 µM | 3.7 µM | 310 nm | 357 nm | 5.78 | 1.14 | 2.89 | – |
| O=C(N/N=C/c1c(O)cc(O)cc1O)c1cc2ccccc2o1 | 1140 µmolequiv/g | 4020 µmolequiv/g | 3560 µmolequiv/g | 24.4 µM | 64 µM | 345 nm | 366 nm | 1.99 | 1.32 | 2.02 | – |
| O=C(N/N=C/c1ccc(O)c(O)c1O)c1cc2ccccc2o1 | 9210 µmolequiv/g | 13200 µmolequiv/g | 5260 µmolequiv/g | 6.48 µM | 6 µM | 336 nm | 353 nm | 7.58 | 0.85 | 2.45 | – |
